High-throughput results: PubChem BioAssay, several laboratories
Most compounds without a hit are left out; they make up all but 2.3% or so of the library.
MT stabilize HCS = microtubule stabilizers in HeLa cells, primary screen, imaging, high-content imaging; 0.83% of 200,000 active; HeLa tubulin immunostaining HCS, 24 h; share of cells brighter than vehicle mean+2SD; % tubulin-high responders, % at 10 µM;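 active = plate Z-score above 3 for both tubulin-high and condensed-nucleus cell shares, with cell loss under 80%, at 10 µM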;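 note: anti alpha tubulin signal scored within the nucleus-defined area of each cell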
b-catenin transl = modulators of beta-catenin nuclear translocation, primary screen, imaging, HeLa cells, immunofluorescence, high-content. 0.3% of 190,000 active. nuclear translocation activity, % at 5 µM;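 active = nuclear translocation activity above 50% at 5 µM, with a well cell count of 50 or more; inconclusive = wells under 50 cells across six images, flagged as toxic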;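 note: per-cell ratio of nuclear to cytoplasmic median beta-catenin stain intensity; plate controls were DMSO negative control for no effect and GSK-3 inhibitor IX positive control for full effect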
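test system = HeLa cells, endogenous beta-catenin | dosing = single 5 µM dose plus 0.02–20 µM confirmation series | times = compound treatment 24 h, 37°C, 5% CO2 | technique = beta-catenin immunofluorescence imaging with DAPI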
Dynein cargo inh = inhibitors of GR-EGFP nuclear translocation, primary screen, dynein cargo transport inhibitor project, imaging, high-content, 3617.4 mouse cells. AID 1381, 2008. 0.47% of 220,000 active. test concentration mostly 20 µM; stimulated with dexamethasone, 1 µM; stronger effect = lower value. z-score, hits read low;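 active = plate z-score of nuclear minus cytoplasmic receptor signal below a set negative limit, without overly bright fluorescence or cell loss, cut at about -3.5 in these data, passing the limit was not always enough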;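 note: z-score of nuclear minus cytoplasmic ring GR-EGFP intensity difference per well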
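Buffer or medium: tet-free, stripped-serum medium; Also added: dexamethasone, 1.0 µM final; Technique: high-content fluorescence imaging after fixation; Times: 48 h induction, 1 h compound, 30 min dex at 37 °C; Read-out: per-cell GR-EGFP intensity, nucleus versus surrounding cytoplasmic ring, well-averaged.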
Autophagy HCS = autophagy modulators in MEF cells, primary screen, imaging, high-content, MEF GFP-LC3; MEF GFP-LC3 puncta imaging; test concentration mostly 10 µM; calls only at 10 µM (by protocol); 0.98% of 190,000 active; AID 463193, 2010;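 active = percentage of spot-positive cells more than 3 SD above its plate mean, without a fluorescence outlier flag or 80% toxicity; inconclusive = no clear call, values can overlap the other calls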;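 note: spot-positive cell cutoff set from DMSO-treated cells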
Ins promoter up = insulin promoter activators in MIN6 cells, imaging, high-content screening, mouse beta cells; MIN6 insulin promoter-GFP reporter; stronger effect = higher value; z-score at 5 µM; 0.3% of 190,000 active; AID 1625, 2009;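 active = z-score above 3 at 5 µM with at least 500 cells counted in the well; inconclusive = wells under 500 cells, flagged as cytotoxic or low count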
Starred values were filed as active, the others as inactive; i = inactive; u = inconclusive; x = no result shown; + = active, no number.

SMILES | MT stabilize HCS | b-catenin transl | Dynein cargo inh | Autophagy HCS | Ins promoter up
CCn1cc(C(=O)O)c(=O)c2cnc(N3CCN(C(=S)NC(=O)c4ccc(Cl)cc4)CC3)nc21 | x | 0 | -0.3 | x | x
O=C(O)c1ccccc1C(=O)NCC(O)COc1ccc(Cl)cc1 (centres undefined) | x | -1 | 0.4 | x | 1.4
COc1ccc(S(=O)(=O)N2CCOCC2)cc1NC(=O)CSc1nnc2c(n1)[nH]c1ccccc12 | x | 1 | -0.45 | x | -0.94
Cn1nc(C(=O)Nc2ccc(S(=O)(=O)Nc3ncccn3)cc2)ccc1=O | x | 0 | 0.55 | x | -0.49
COC(=O)c1[nH]c2c(c1C)C(=O)CC(c1cc(OC)ccc1OC)C2 (centres undefined) | 27* | -2 | 0.51 | x | -1.1
CCOc1ccccc1C1CC(=O)Nc2cc3c(cc21)OCO3 (centres undefined) | 29* | 2 | -0.53 | i | -2.7
Cc1nc(NC(=O)c2ccccc2)sc1Cc1ccc2c(c1)OCO2 | 11* | x | -0.09 | i | -0.4
CCOC(=O)COc1cccc2c(=O)n(CC(=O)NCCc3ccc(OC)c(OC)c3)ccc12 | 4 | -2 | -0.29 | i | 3.6*
COC(=O)c1cc2c(C)c(C)c3ccccn3c-2c1C(=O)OC | 2 | 22 | 1.3 | i | x
CCN(CC)c1ccc(/C=C(/C#N)c2nc3ccc(C)cc3[nH]2)c(OC(C)C)c1 | 2 | 0 | -1.8 | + | x
Cc1cccc2cc(C(c3nnnn3Cc3ccccc3)N3CCCc4ccccc43)c(=O)[nH]c12 (centres undefined) | 3 | x | 1.4 | + | x
CN(C)N1C(=O)CC(N2CCCCC2)C1=O (centres undefined) | 2 | 3 | -0.26 | i | -0.19
CCCN1CCC(=NNc2ccc(S(=O)(=O)N3CCOCC3)cc2[N+](=O)[O-])CC1 | 14* | 120* | 0.78 | i | x
O=C1/C(=C/c2ccncc2)CCC/C1=C\c1ccncc1 | 31* | x | -7* | + | u
Clc1ccc(/C=C/c2nc(Cl)c(-c3ccc(Cl)cc3)c(Cl)n2)cc1 | x | 2 | -1.1 | x | -0.67
CC(=O)Oc1ccccc1C1C[C@]2(C)CC(=O)NC2N1C(C)=O (some centres undefined) | 4 | 1 | -0.27 | i | 0.23
CCN1C(=O)/C(=C\c2cn(-c3ccccc3)nc2-c2cccnc2)SC1=S | 1 | 0 | 0.9 | + | 1.1
CC(C)Cn1c(C(C)C)nc([N+](=O)[O-])c1S(=O)(=O)c1ccc(F)cc1 | 5 | -1 | -3.7* | i | -0.28
CC(=O)OCCCNc1cc(Sc2nc3ccccc3s2)c2nonc2c1[N+](=O)[O-] | 3 | -1 | -3.4 | i | 0.59
Fc1ccc(Br)cc1C1C=C(c2cccnc2)Nc2ncnn21 (centres undefined) | 18* | x | 1.1 | i | 0.43
CCN(CC)CCC(=O)Nc1cccc2c1C(=O)c1ccccc1C2=O | x | 0 | -0.92 | x | 0.5
CC(=O)Nc1sc(N/N=C/c2ccccc2)nc1-c1ccc(C)cc1 | x | 1 | -0.89 | x | -0.04
Cc1cc(C)n(C(=O)COc2ccccc2[N+](=O)[O-])n1 | x | -2 | 0.047 | x | 0.42
O=[N+]([O-])c1ccc(Cl)cc1N1CCCCC1 | 2 | 0 | 0.82 | + | -0.26
CCOC(=O)C1CCCN(CCC(=O)Nc2cccc(C)c2)C1 (centres undefined) | 2 | 1 | 1.1 | + | 0.41
SMILES | MT stabilize HCS | b-catenin transl | Dynein cargo inh | Autophagy HCS | Ins promoter up
CCn1c2ccccc2c2cc(/C=N/NC(=O)c3cccc(C)c3)ccc21 | 30* | 1 | 1.1 | i | -0.39
NNC(=O)CSc1cccc2cccnc12 | 3 | -1 | -0.23 | i | 1.1
COc1cccc(-c2nn(C)c3sc(C(=O)Nc4ccc5c(c4)OCCO5)cc23)c1 | 3 | 0 | 0.8 | + | -0.93
CCCCN(C)CC(O)Cn1cc(/C=C/C(=O)c2cccs2)c2ccccc21 (centres undefined) | 3 | -1 | 0.024 | i | 4.8*
O=C(CSc1nc2c(c(=O)n1-c1ccccc1)SCC2)NCC1CCCO1 (centres undefined) | x | 2 | -0.91 | x | -1.2
CN(C)S(=O)(=O)c1cc(NC(=O)c2cc(=O)[nH]c3ccccc23)ccc1Cl | 3 | -1 | 0.091 | i | -0.52
CCOc1ccc(Nc2nc(NCC3CCCO3)c3ccccc3n2)cc1 (centres undefined) | 6 | 2 | 1.9 | + | u
COC(=O)[C@@]1(Cc2ccc(F)cc2)[C@H]2c3cc(C(=O)N(C)C)n(Cc4ccccc4)c3C[C@H]2CN1C(=O)c1ccccc1 | 6 | -5 | -0.44 | i | -0.2
COc1ccc(N2C(=O)CC(Sc3n[nH]c(-c4cccc(C)c4)n3)C2=O)cc1 (centres undefined) | x | 0 | 2 | x | 1.2
COc1ccc2oc(=Nc3cc(F)ccc3F)c(C(N)=O)cc2c1 | 15 | x | 1.3 | + | 0.18
CC(NC(=O)/C(C#N)=C/c1ccco1)c1ccccc1 (centres undefined) | x | 0 | 0.12 | x | -0.16
C=C(C)COc1ccc(-c2n[nH]c(C)c2-c2ccc(Br)cc2)c(O)c1 | 26* | x | -1.1 | + | x
O=C(Nc1ccc(-c2cn3ccccc3n2)cc1)c1ccco1 | 4 | x | -0.011 | i | -0.03
Cc1[nH]c2ccccc2c1Cc1nnc(SCC(N)=O)o1 | 3 | 0 | 0.48 | i | 4.8*
CC(C)C1S/C(=N/N=C/c2ccco2)NC1=O (centres undefined) | 2 | -2 | 1.3 | i | 3.2*
Cc1ccc(NC(=O)/C=C/c2ccc([N+](=O)[O-])s2)c(C)c1 | 9 | 5 | 2.2 | i | 13*
Nc1ccc(S(=O)(=O)N2CCCC2C(=O)O)cc1 (centres undefined) | x | -1 | -1.4 | x | -0.15
O=C(NCC(c1cccs1)N1CCOCC1)c1ccc(Cl)s1 (centres undefined) | 54* | x | 0.57 | i | x
COc1ccc(-c2ccnc(SCC(=O)N3CCN(c4ccccc4)CC3)n2)cc1 | x | 0 | 0.62 | x | 0.43
CCOC(=O)COc1cccc2c(=O)n(CC(N)=O)ccc12 | x | 1 | -0.064 | x | -0.37
Nc1[nH]ncc1-c1ccc(Cl)cc1 | 2 | -2 | -0.15 | + | 0.02
COc1ccccc1CCc1nnc(CCC(=O)NC(C)Cc2cccnc2)o1 (centres undefined) | 3 | -1 | 0.75 | i | 0.1
Cc1ccccc1-c1nnc(-c2ccc(Cl)cc2)o1 | 1 | x | 0.34 | i | 3.5*
Cc1nc2c(C)cccn2c1/C(O)=C1\C(=O)C(=O)N(CCN(C)C)C1c1ccco1 (centres undefined) | x | -4 | -0.3 | x | -0.68
O=C(Nc1nc(-c2ccc3c(c2)OCCO3)cs1)C1CCCC1 | 2 | 2 | -0.25 | i | -0.74
Cc1[nH]c2ccccc2c1/C=N/NC(=O)c1cccc([N+](=O)[O-])c1 | 3 | -3 | 1.6 | i | -0.29
Cc1ccc(NC(=O)N2CCCC(C(=O)O)C2)cc1 (centres undefined) | x | 0 | -1.2 | x | -0.25
